Source: ChEMBL document CHEMBL3797060, “Discovery of 5-Chloro-1-(5-chloro-2-(methylsulfonyl)benzyl)-2-imino-1,2-dihydropyridine-3-carboxamide (TAK-259) as a Novel, Selective, and Orally Active α1D Adrenoceptor Antagonist with Antiurinary Frequency Effects: Reducing Human Ether-a-go-go-Related Gene (hERG) Liabilities” (J Med Chem, 2016)

Experiments:
[1] = target: T1, Alpha-1D adrenergic receptor (Homo sapiens, UniProt P25100); assay: Displacement of 7-methoxy-[3H]-prazosin from human alpha1D adrenergic receptor expressed in CHO-K1 cell membranes incubated for 60 mins by liquid scintillation counting analysis
T1 sequence (P25100 whole entry): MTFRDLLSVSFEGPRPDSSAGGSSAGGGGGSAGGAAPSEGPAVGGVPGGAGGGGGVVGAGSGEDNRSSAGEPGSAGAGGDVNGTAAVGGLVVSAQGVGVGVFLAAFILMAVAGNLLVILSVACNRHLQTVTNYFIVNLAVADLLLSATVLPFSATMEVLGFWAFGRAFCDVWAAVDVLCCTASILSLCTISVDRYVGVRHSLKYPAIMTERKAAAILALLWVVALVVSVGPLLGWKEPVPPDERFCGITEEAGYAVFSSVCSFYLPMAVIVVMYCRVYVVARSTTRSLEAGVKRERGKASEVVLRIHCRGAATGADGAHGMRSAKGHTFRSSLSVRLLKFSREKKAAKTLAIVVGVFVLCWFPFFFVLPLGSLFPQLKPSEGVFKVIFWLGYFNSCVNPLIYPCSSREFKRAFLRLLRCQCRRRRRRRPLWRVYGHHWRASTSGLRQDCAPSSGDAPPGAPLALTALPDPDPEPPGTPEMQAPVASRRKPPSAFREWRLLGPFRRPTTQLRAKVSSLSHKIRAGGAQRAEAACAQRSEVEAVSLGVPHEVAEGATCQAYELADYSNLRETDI
Method in brief: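 CHO-K1 stable-line membranes (10 µg protein), 2.5 nmol/L ligand, Tris-HCl pH 7.5 with MgCl2, EDTA and 0.5% BSA, 12 compound concentrations, room temperature. Filtered and counted; nonspecific binding with 10 µmol/L phentolamine. IC50 by logistic regression, converted to Ki by Cheng-Prusoff with Kd 0.93 (α1A), 0.35 (α1B), 0.26 (α1D) nmol/L. Triplicate mean, 95% CI.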

[2] = target: hERG (KCNH2) (Homo sapiens, UniProt Q12809); assay: Inhibition of human ERG channel expressed in CHO cells assessed as peak tail current at 10 uM incubated for 5 mins by patch-clamp assay; type: cell-based; conditions: CHO cells expressing human ERG channel
Sequence of hERG (KCNH2) (Q12809 whole entry): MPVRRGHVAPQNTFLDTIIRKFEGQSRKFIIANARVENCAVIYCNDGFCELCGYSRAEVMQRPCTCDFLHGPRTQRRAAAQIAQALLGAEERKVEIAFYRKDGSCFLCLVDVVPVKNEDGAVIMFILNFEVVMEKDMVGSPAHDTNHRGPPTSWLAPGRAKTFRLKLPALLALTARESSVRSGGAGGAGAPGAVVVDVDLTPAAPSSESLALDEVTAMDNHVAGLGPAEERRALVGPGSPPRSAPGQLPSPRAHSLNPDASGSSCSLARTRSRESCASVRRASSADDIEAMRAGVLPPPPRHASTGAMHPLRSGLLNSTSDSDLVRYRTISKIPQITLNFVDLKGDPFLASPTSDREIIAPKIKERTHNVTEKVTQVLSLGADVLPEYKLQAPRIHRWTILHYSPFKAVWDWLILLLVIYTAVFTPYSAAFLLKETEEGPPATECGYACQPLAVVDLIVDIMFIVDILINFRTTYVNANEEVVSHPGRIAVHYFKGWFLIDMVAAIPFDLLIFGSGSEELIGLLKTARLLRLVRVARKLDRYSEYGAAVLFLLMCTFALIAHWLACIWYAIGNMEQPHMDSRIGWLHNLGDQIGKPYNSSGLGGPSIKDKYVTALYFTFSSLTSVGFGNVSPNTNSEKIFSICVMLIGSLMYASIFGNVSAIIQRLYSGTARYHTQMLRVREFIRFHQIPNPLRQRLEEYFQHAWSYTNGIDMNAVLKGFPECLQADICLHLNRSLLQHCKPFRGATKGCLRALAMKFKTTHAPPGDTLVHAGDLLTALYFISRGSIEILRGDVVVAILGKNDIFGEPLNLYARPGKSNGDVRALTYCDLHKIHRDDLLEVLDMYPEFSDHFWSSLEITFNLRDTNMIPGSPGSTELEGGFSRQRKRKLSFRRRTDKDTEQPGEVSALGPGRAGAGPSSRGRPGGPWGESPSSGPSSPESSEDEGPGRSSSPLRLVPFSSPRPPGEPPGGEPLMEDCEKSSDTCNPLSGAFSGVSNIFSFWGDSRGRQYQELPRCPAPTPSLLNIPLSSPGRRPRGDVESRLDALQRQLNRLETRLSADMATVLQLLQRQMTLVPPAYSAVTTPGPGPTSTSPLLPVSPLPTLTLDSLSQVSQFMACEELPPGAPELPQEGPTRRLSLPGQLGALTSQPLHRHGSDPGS
Method in brief: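 CHO cells stably expressing hERG, grown at 32 °C, 5% CO2 in Ham's F-12 with 10% FBS and 500 µg/mL Geneticin. Population patch clamp with PBS (Ca/Mg) outside, KCl/MgCl2/EGTA/HEPES pH 7.3 inside, amphotericin B perforation. Holding −80 mV, step to 40 mV 2 s, then −50 mV 2 s. Peak tail current taken before and after 5 min compound exposure, inhibition = 100 − post/pre×100, n = 3 or 4.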

[3] = system: Rattus norvegicus; assay: Reduction of urinary frequency in po dosed Sprague-Dawley rat with cyclophosphamide-induced cystitis assessed as increased voiding intervals administered at voiding intervals less <7.2 mins measured after 5 to 35 mins by cystometrogram; type: functional; conditions: Urine, read-out: MED
[4] = Cmax in rat at 1 mg/kg, po administered via cassette dosing by LC/MS/MS analysis; type: ADME, organism-based; parameters: dose 1 mg/kg, route oral; conditions: in vivo
Method in brief: (§1)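 Fed rats dosed orally at 1 mg/kg as 0.5% methylcellulose suspension by cassette dosing; bioavailability also uses an iv arm of 0.1 mg/kg in DMA/1,3-butanediol (1:1). Plasma obtained from blood by centrifugation, deproteinized, and measured by LC/MS/MS. Values are averages of three rats.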

[5] = system: Urinary bladder; assay: Inhibition of (R)-(-)-phenylephrine hydrochloride-induced contractions in Wistar rat bladder with outlet obstruction treated every 30 minutes post (R)-(-)-phenylephrine hydrochloride challenge; type: functional; conditions: for IC30: 0.5 h
[6] = AUC in rat at 1 mg/kg, po administered via cassette dosing by LC/MS/MS analysis; type: ADME, organism-based; conditions: in vivo; method in brief: as §1
[7] = species on record: Homo sapiens; assay: Selectivity ratio of Ki for human alpha1A adrenergic receptor to Ki for human alpha1D adrenergic receptor
Method in brief: (§2)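 Membranes from CHO-K1 cells stably expressing human α1A, α1B or α1D receptors (10 µg protein) incubated 60 min at room temperature with 2.5 nmol/L 7-methoxy[3H]-prazosin and 12 compound concentrations in Tris-HCl pH 7.5 buffer with MgCl2, EDTA, 0.5% BSA. Bound counts taken after filtration; nonspecific binding defined with 10 µmol/L phentolamine.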

[8] = Oral bioavailability in rat at 1 mg/kg administered via cassette dosing by LC/MS/MS analysis; type: ADME, organism-based; conditions: in vivo; method in brief: as §1
[9] = species on record: Homo sapiens; assay: Selectivity ratio of Ki for human alpha1B adrenergic receptor to Ki for human alpha1D adrenergic receptor; method in brief: as §2
[10] = system: Rattus norvegicus; assay: Inhibition of nonvoiding contractions during urinary storage phase in iv dosed Wistar rat with bladder outlet obstruction after 10 mins by cystometrogram; type: functional; conditions: for ED50: read-out: ID50 (the source's name)
[11] = Total clearance in rat at 0.1 mg/kg, iv administered via cassette dosing by LC/MS/MS analysis; type: ADME, organism-based; conditions: in vivo
Method in brief: (§3)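 Cassette dosing iv at 0.1 mg/kg in DMA/1,3-butanediol (1:1) to fed rats. Blood collected after dosing and centrifuged to plasma, which was deproteinized and centrifuged; supernatant concentrations measured by LC/MS/MS.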

[12] = Mean residence time in rat at 1 mg/kg, po administered via cassette dosing by LC/MS/MS analysis; type: ADME, organism-based; conditions: in vivo; method in brief: as §1
[13] = Volume of distribution at steady state in rat at 0.1 mg/kg, iv administered via cassette dosing by LC/MS/MS analysis; type: ADME, organism-based; conditions: in vivo, read-out: Vdss; method in brief: as §3

Row | Structure (SMILES) | Ki [1] [µM] | inhibition at 5 min, 10 µM [2] [%] | also measured
1 | CN(C)C(=O)c1cc(Cl)cn(Cc2ccccc2)c1=N | > 0.94 | – | –
2 | N=c1c(C(N)=O)cc(Br)cn1Cc1ccccc1 | 0.16 | – | –
3 | Cc1cccc(Cn2cc(Cl)cc(C(N)=O)c2=N)c1 | 0.0075 | – | –
4 | N=c1c(C(N)=O)cc(Cl)cn1Cc1ccco1 | 0.16 | – | –
5 | N=c1c(C(N)=O)cc(Cl)cn1Cc1ccccn1 | 0.42 | – | –
6 | N=c1c(C(N)=O)cc(Cl)cn1CCCc1ccccc1 | 0.054 | – | –
7 | N#Cc1ccc(Cn2cc(Cl)cc(C(N)=O)c2=N)cc1Cl | 0.011 | 74 | –
8 | N#Cc1ccc(Cl)cc1Cn1cc(Cl)cc(C(N)=O)c1=N | 0.0085 | 59 | –
9 | CS(=O)(=O)c1cc(Cl)cc(Cn2cc(Cl)cc(C(N)=O)c2=N)c1 | 0.0048 | 14 | –
10 | CCNC(=O)c1cc(Cl)cn(Cc2ccccc2)c1=N | > 0.94 | – | –
11 | N=c1c(C(N)=O)cc(Cl)cn1-c1ccccc1 | > 0.94 | – | –

Continued, in another order:

Row | Ki [1] [µM] | Structure (SMILES) | inhibition at 5 min, 10 µM [2] [%] | also measured
12 | 0.065 | N=c1c(C(N)=O)cc(Cl)cn1Cc1ccc(C(N)=O)c(Cl)c1 | 10 | –
13 | 0.0011 | CS(=O)(=O)c1ccc(Cl)cc1Cn1cc(Cl)cc(C(N)=O)c1=N | 16 | minimal effective dose [3]: 10 µg/kg; Cmax [4]: 0.0602 µg/mL; inhibition [5]: Dose-dependent effect; IC30 [5]: 0.012 µM; AUC [6]: 0.358 µg·h/mL; Ratio Ki [7]: 200; bioavailability [8]: 84.5%; Ratio Ki [9]: 800; inhibition [10]: Dose-dependent effect; ED50 [10]: 1.3 µg/kg; clearance [11]: 2.39 L/h/kg; MRT [12]: 4.53 h; Vd [13]: 4.43 L/kg
14 | 0.13 | C[C@@H](c1cccc(C#N)c1)n1cc(Cl)cc(C(N)=O)c1=N [(S)-9s] | 57 | –
15 | 0.0016 | C[C@H](c1cccc(C#N)c1)n1cc(Cl)cc(C(N)=O)c1=N [(R)-9s] | 25 | minimal effective dose [3]: 10 µg/kg; Cmax [4]: 0.142 µg/mL; inhibition [5]: Dose-dependent effect; IC30 [5]: 0.015 µM; AUC [6]: 0.368 µg·h/mL; Ratio Ki [7]: > 1700; bioavailability [8]: 86%; Ratio Ki [9]: > 750; inhibition [10]: Dose-dependent effect; ED50 [10]: 4.4 µg/kg; clearance [11]: 2.35 L/h/kg; MRT [12]: 3.14 h; Vd [13]: 4.68 L/kg
16 | 0.026 | N=c1c(C(N)=O)cc(Cl)cn1Cc1cccc(C(N)=O)c1 | – | –
17 | 0.0094 | CS(=O)(=O)c1ccc(Cn2cc(Cl)cc(C(N)=O)c2=N)cc1Cl | 13 | –
18 | 0.052 | CS(=O)(=O)c1cccc(Cn2cc(Cl)cc(C(N)=O)c2=N)c1 | – | –
